What all share (type): functional
One experiment relates to Candida albicans. Nature of the experiment: Antimicrobial activity against Candida albicans by broth microdilution method. An outline of the steps:
(§1)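 Yeast strains: Candida albicans ATCC 90028 and Cryptococcus neoformans ATCC 90112. Tested by broth microdilution following the NCCLS reference broth dilution method for yeasts. The MIC was read as the lowest compound concentration giving no visible growth (optically clear wells).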
In general terms: Dilution methods test growth across graded concentrations, often in twofold steps.

For another experiment, the system named is SF-268. Nature of the experiment: Cytotoxicity against human SF268 cells.
The test system of a further experiment is BXPC-3. As to the kind of experiment: Cytotoxicity against human BxPC3 cells.
For a further experiment, the system named is KM-20L2. As to the kind of experiment: Cytotoxicity against human KM20L2 cells.
The subject of another experiment is P388. As to the kind of experiment: Cytotoxicity against mouse P388 cells.
The subject of a further experiment is NCI-H460. As to the kind of experiment: Cytotoxicity against human NCI-H460 cells.
The next experiment has as its system Cryptococcus neoformans. As to the kind of experiment: Antimicrobial activity against Cryptococcus neoformans by broth microdilution method. An outline of the steps:
as §1

Another experiment deals with MCF7. Nature of the experiment: Cytotoxicity against human MCF7 cells.
Another experiment has as its system DU-145. As to the kind of experiment: Cytotoxicity against human DU145 cells.

Values after ≈ are worked out from the molar mass of the structure shown.

For the molecule `C[C@@]12CCC[C@]3(C)C4=CC(=O)O[C@@H](O)C4=C[C@@H](OC1=O)[C@@H]23` [YUKONIN], the MIC against Candida albicans is above 64 µg/mL; against Cryptococcus neoformans, 64 µg/mL (≈ 220 µM). The GI50 was 2.9 µg/mL (≈ 9.99 µM) in the experiment with SF-268; 5.6 µg/mL (≈ 19.3 µM) with BXPC-3; 3.6 µg/mL (≈ 12.4 µM) in the experiment with KM-20L2; above 10 µg/mL in the experiment with P388; 4.1 µg/mL (≈ 14.1 µM) in the experiment with NCI-H460; 4 µg/mL (≈ 13.8 µM) in the experiment with MCF7. The molecule also yielded a GI50 with DU-145 of 2.9 µg/mL (≈ 9.99 µM).

In the case of `CO[C@H]1OC(=O)C=C2C1=C[C@H]1OC(=O)[C@@]3(C)CCC[C@@]2(C)[C@@H]13`, the figures for the MIC against Candida albicans and against Cryptococcus neoformans were 8 µg/mL (≈ 26.3 µM) and 2 µg/mL (≈ 6.57 µM), respectively. Further, the concentration for 50% growth inhibition (GI50) is 0.24 µg/mL (≈ 0.789 µM) with SF-268; 0.36 µg/mL (≈ 1.18 µM) in the experiment on BXPC-3; 0.21 µg/mL (≈ 0.69 µM) in the experiment with KM-20L2; 4.1 µg/mL (≈ 13.5 µM) in the experiment with P388; 0.24 µg/mL (≈ 0.789 µM) in the experiment on NCI-H460; 0.33 µg/mL (≈ 1.08 µM) in the experiment on MCF7. The molecule also yielded a GI50 in the experiment with DU-145 of 0.14 µg/mL (≈ 0.46 µM).

For `C[C@@]12CCC[C@]3(C)C4=CC(=O)OCC4=C[C@@H](OC1=O)[C@@H]23`, the minimal inhibitory concentration (MIC) against Candida albicans turned out to be 64 µg/mL (≈ 233 µM); in the experiment on Cryptococcus neoformans, 16 µg/mL (≈ 58.3 µM). Besides, the GI50 turned out to be 0.57 µg/mL (≈ 2.08 µM) in the experiment with SF-268; 1.8 µg/mL (≈ 6.56 µM) with BXPC-3; 0.45 µg/mL (≈ 1.64 µM) in the experiment on KM-20L2; 0.31 µg/mL (≈ 1.13 µM) in the experiment on P388; 0.48 µg/mL (≈ 1.75 µM) with NCI-H460; 0.69 µg/mL (≈ 2.52 µM) in the experiment with MCF7. This molecule returned a GI50 in the experiment on DU-145 of 0.34 µg/mL (≈ 1.24 µM).

For orientation: MIC means the least concentration at which growth counts as inhibited. Higher therefore signals a need for much substance. As usually defined, the GI50 is the concentration that inhibits growth by half. A high value points to less potent growth inhibition.
